From article PMC5679012 (Chemistry (Weinheim an der Bergstrasse, Germany), 2017)

Assay: CO release kinetics by increase of fluorescence intensity in DMSO/PBS
Format: physicochemical
Settings: fluorescence increase (450 nm); 100 μM; DMSO/PBS (pH = 7.4) 4:1, 37 °C
Outline: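 Test compounds of scaffolds I and II were dissolved in DMSO/PBS (pH 7.4, 4:1) at 100 μM final and held at 37 °C. CO release was tracked as the rise in fluorescence intensity at 450 nm, read at successive time points. Each experiment was repeated three times independently.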

t1/2, half-life for CO release: ~12 min
SMILES: C#CC(C)(C)NC(=O)C1=C2C(=C(c3ccccc3)C1=O)c1cccc3cccc2c13 [BW-CO-111]
k, CO release rate: 3.31 ± 0.28 h⁻¹
